Assay results from publication PMC10785272 (ACS Omega, 2023).

Columns and labels:
[1] = In vitro stability of FGC-Pt in mouse plasma; type: in vitro ADME; conditions: 37 °C
How it was run: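 Test compound (2.4 mg) was mixed with purchased mouse plasma (160 µL) and held at 37 °C for 0, 2, 4 and 6 h. Each mixture was diluted with saline, filtered and analysed by HPLC on a Sugar-D column with a water/methanol linear gradient at 0.5 mL/min, with UV detection at 220 nm. Results are mean ± SD, n = 3.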

A549 cell-bearing mice [2] = test: In vivo biodistribution; set-up: species or system mouse; conditions: 4 mg of Pt/kg tail vein; for ratio of platinum concentration tumor/blood / ratio of platinum concentration tumor/bone / ratio of platinum concentration tumor/kidney / ratio of platinum concentration tumor/liver / ratio of platinum concentration tumor/muscle: A549 cell-bearing mice; for platinum accumulation in tumors: ICP-MS, mean ± SD (n = 4)
How it was run: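 Male BALB/c nu/nu mice (5 weeks old, quarantined 1 week) received 1 × 10^7 A549 cells s.c. into the right shoulder. At 50 mm3 tumour volume, mice got 4 mg Pt/kg by tail vein in freshly prepared saline (n = 4/group). At 24 and 48 h, Pt in tumour, muscle, bone, blood, liver and kidney was measured by ICP-MS after acid digestion. Values are ng Pt/g tissue and tumour/organ concentration ratios.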

HeLa cells = test: In vitro cytotoxicity MTS assay with HeLa cells; type: cell-based, human; conditions: HeLa cell line, 48 h incubation, mean ± SD (n = 3)
How it was run: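 HeLa cells were grown in EMEM with 10% FBS, nonessential amino acids and sodium pyruvate at 37 °C in 5% CO2. They were seeded at 40000 cells/well and left 24 h, then exposed 48 h to freshly prepared medium holding test compound over 0–100 or 0–1000 µM. MTS was added for 3 h and absorbance read at 490 nm. IC50 was obtained by curve fitting; runs were in triplicate.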

A549 cell-bearing mice [3] = test: In vivo assessment of antitumor effect and toxicity in A549 cell-bearing mice; set-up: species or system mouse; conditions: 2.7 mg of Pt/kg i.v. on days 1, 8, 15, 22; n = 6

**Q.** Which “half-life in mouse plasma” value [1] does the source give for “cis-Dichloro [(2-Fluoro-α-D-glucopylanosidyl)propane-1,3-diamine] Platinum [FGC-Pt]” here?
**A.** Its value is “approximately 2 h”.

**Q.** And the “ratio of platinum concentration tumor/blood” value (A549 cell-bearing mice [2]; 24 h post-injection)?
**A.** The value was 11.07.

**Q.** And the “ratio of platinum concentration tumor/bone” value (A549 cell-bearing mice [2]; 24 h post-injection)?
**A.** The value was 2.93.

**Q.** And the “ratio of platinum concentration tumor/kidney” value (A549 cell-bearing mice [2]; 24 h post-injection)?
**A.** Its value is 0.29.

**Q.** What about the “ratio of platinum concentration tumor/liver” value (A549 cell-bearing mice [2]; 24 h post-injection) of the same substance?
**A.** Its value is 0.50.

**Q.** What about the “ratio of platinum concentration tumor/muscle” value (A549 cell-bearing mice [2]; 24 h post-injection) of the same substance?
**A.** The value was 3.64.

**Q.** What about the “platinum accumulation in tumors” value (A549 cell-bearing mice [2]; 24 h post-injection) of the same substance?
**A.** Its value is 1058 ± 220 Pt ng/g tissue.

**Q.** What about the “ratio of platinum concentration tumor/blood” value (A549 cell-bearing mice [2]; 48 h post-injection) of the same substance?
**A.** Its value is 14.37.

**Q.** What about the “ratio of platinum concentration tumor/bone” value (A549 cell-bearing mice [2]; 48 h post-injection) of the same substance?
**A.** Its value is 3.03.

**Q.** What about the “ratio of platinum concentration tumor/kidney” value (A549 cell-bearing mice [2]; 48 h post-injection) of the same substance?
**A.** The value was 0.42.

**Q.** And the “ratio of platinum concentration tumor/liver” value (A549 cell-bearing mice [2]; 48 h post-injection)?
**A.** The value was 0.59.

**Q.** What about the “ratio of platinum concentration tumor/muscle” value (A549 cell-bearing mice [2]; 48 h post-injection) of the same substance?
**A.** The value was 4.09.

**Q.** And the “platinum accumulation in tumors” value (A549 cell-bearing mice [2]; 48 h post-injection)?
**A.** The value was 1055 ± 278 Pt ng/g tissue.

**Q.** And the IC50 (HeLa cells)?
**A.** Its IC50 is 447 ± 99 µM.

**Q.** And the “toxic side effects (body weight, loss of appetite, injection site)” value (A549 cell-bearing mice [3])?
**A.** The value was “reduces toxicity compared to that of cisplatin”.
